Data as given in ChEMBL document CHEMBL4837217, “Design, synthesis, in vitro and in vivo biological evaluation of pyranone-piperazine analogs as potent antileishmanial agents” (Eur J Med Chem, 2021).
Calls of active or inactive are those of the source. The rule behind the calls is not given here.

Legend:
Splenocyte [1] = test: Immunomodulatory activity in BALB/c mouse infected with Leishmania donovani amastigotes assessed as decrease in TGF-beta level in splenocytes supernatants at 50 mg/kg, ip for 5 days; format: functional, organism-based; conditions: time 5.0 day
Leishmania donovani [2] = test: Antileishmanial activity against amastigote stage of Leishmania donovani MHOM/IN/80/Dd8 harboring luciferase gene infected in mouse J774 cells assessed as parasite killing at 50 to 100 uM incubated for 72 hrs by Steady-Glo reagent based luciferase assay; format: functional; conditions: dose 50-100 µM
Summary of the method: (§1)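 J774 murine macrophages, 4 × 10⁴ cells/well in RPMI with 10% FBS for 24 h, are infected for 24 h at 37 °C, 5% CO₂ with stationary-phase luciferase-transfected L. donovani Dd8 promastigotes at a 1:8 macrophage:parasite ratio. Compounds are dissolved in DMSO. Luminescence is read after Steady-Glo is added in PBS. IC₅₀ is taken from a four-parameter Hill nonlinear regression. Miltefosine is the reference.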

Leishmania donovani [3] = test: Induction of apoptosis in Leishmania donovani MHOM/IN/80/Dd8 promastigotes assessed as late apoptotic cells at 50 uM measured after 24 hrs by Alexa fluor488-AnnexinV/PI staining based FACSCalibur flow cytometry analysis (reference value: 0.7%); format: functional
Leishmania donovani [4] = test: Antileishmanial activity against log phase of Leishmania donovani MHOM/IN/80/Dd8 promastigotes assessed as reduction in cell viability at 25 uM incubated for 72 hrs by MTT assay; format: functional
Summary of the method: (§2)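 Log-phase luciferase-transfected L. donovani Dd8 promastigotes (M199 + 10% FBS, 24 °C) treated with compounds at 25 and 50 µM in DMSO, with 0.1% DMSO vehicle control. After 72 h, MTT added 4 h. Formazan dissolved in DMSO, read at 570 nm. Percent inhibition reported as mean ± SD of at least three independent experiments in replicate.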

Leishmania donovani [5] = test: Antileishmanial activity against log phase of Leishmania donovani MHOM/IN/80/Dd8 promastigotes assessed as reduction in cell viability by MTT assay; format: functional, organism-based; conditions: time 12-72 hrs, TDE = time-dependent effect
Splenocyte [6] = test: Immunomodulatory activity in BALB/c mouse infected with Leishmania donovani amastigotes assessed as increase in IFN-gamma level in splenocytes supernatants at 50 mg/kg, ip for 5 days; format: functional, organism-based; conditions: time 5.0 day
Leishmania donovani [7] = test: Antileishmanial activity against amastigote stage of Leishmania donovani MHOM/IN/80/Dd8 harboring luciferase gene infected in mouse J774 cells assessed as parasite killing incubated for 72 hrs by Steady-Glo reagent based luciferase assay; format: functional, organism-based; conditions: dose 3.12-50 µM; summary of the method: as §1
Leishmania donovani [8] = test: Antileishmanial activity against amastigote stage of Leishmania donovani MHOM/IN/80/Dd8 harboring luciferase gene infected in mouse J774 cells assessed as parasite growth inhibition incubated for 72 hrs by Steady-Glo reagent based luciferase assay; format: functional, organism-based; conditions: MHOM/IN/80/Dd8, J774, 72 h; summary of the method: as §1
Leishmania donovani [9] = test: Antileishmanial activity against log phase of Leishmania donovani MHOM/IN/80/Dd8 promastigotes assessed as reduction in cell viability at 50 uM incubated for 72 hrs by MTT assay; format: functional; summary of the method: as §2
Leishmania donovani [10] = test: Induction of apoptosis in Leishmania donovani MHOM/IN/80/Dd8 promastigotes assessed as early apoptotic cells at 50 uM measured after 48 hrs by Alexa fluor488-AnnexinV/PI staining based FACSCalibur flow cytometry analysis (reference value: 10.3%); format: functional

N#Cc1c(N2CCN(c3ccccc3O)CC2)cc(-c2ccccc2)oc1=O
Activity (Splenocyte [1]): inactive
Activity (Leishmania donovani [2]): >89%
Activity (Leishmania donovani [3]): 1.2%
inhibition at 25 µM (Leishmania donovani [4]): 82.7%
Activity (Leishmania donovani [5]): Tde
Activity (Splenocyte [6]): inactive
Activity (Leishmania donovani [7]): Dose-Dependent Effect
IC50 (Leishmania donovani [8]): 11.1 µM
inhibition at 50 µM (Leishmania donovani [9]): 85.2%
Activity (Leishmania donovani [10]): 39.1%
